Assay results from ChEMBL document CHEMBL2203116, “Synthesis and evaluation of novel carbon-11 labeled oxopurine analogues for positron emission tomography imaging of translocator protein (18 kDa) in peripheral organs” (J Med Chem, 2011).

Experiments:
[1] = tested on: Kidney; assay: Drug uptake in Sprague-Dawley rat kidney at 0.15 nmol, iv pretreated with unlabeled (R)-PK11195 by PET scanning; format: ADME, organism-based; conditions: in vivo
Method in brief: (§1)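 Male Sprague-Dawley rats (6–8 weeks old), isoflurane-anesthetized, prone. ROIs on lung, heart, kidney, liver, small intestine and cardiac blood pool. Uptake decay-corrected to injection time and expressed as SUV (body-weight normalized). n = 4, mean ± SD.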

[2] = Metabolic stability in Sprague-Dawley rat heart assessed as unchanged compound at 0.32 nmol, iv after 30 mins by analytical radio- HPLC; format: ADME, organism-based; conditions: read-out: Stability
Method in brief: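 Rats (n = 3) given radioligand iv (37 MBq/100 μL, 0.32 nmol) and killed at 30 min. Heart and kidney homogenized in ice-cold MeCN/H2O 4/6, centrifuged 15000 rpm for 1 min at 4 °C. Supernatant run on analytical radio-HPLC (C18, MeCN/H2O 4/6). Percent parent = parent peak area over total peak areas, decay-corrected. Mean ± SD.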

[3] = Metabolic stability in Sprague-Dawley rat liver assessed as unchanged compound at 0.32 nmol, iv after 30 mins by analytical radio- HPLC; format: ADME, organism-based; conditions: read-out: Stability
[4] = tested on: Lung; assay: Biodistribution in LPS-treated Sprague-Dawley rat lung at 0.19 nmol, iv by gamma counting; format: ADME, organism-based; conditions: in vivo
Method in brief: (§2)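 Male Sprague-Dawley rats were given intratracheal LPS (E. coli O127:B8, 5.0 mg/kg in 50 μL saline) or 50 μL saline vehicle 24 h before tracer. [11C]Radioligand (16 MBq/200 μL, 0.19 nmol) in saline was injected via the tail vein. Rats were killed at 30 min (n = 4 per group). Tissues were weighed and gamma-counted, expressed as decay-corrected %ID/g.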

[5] = tested on: Heart; assay: Biodistribution in LPS-treated Sprague-Dawley rat heart at 0.19 nmol, iv by gamma counting; format: ADME, organism-based; conditions: in vivo; method in brief: as §2
[6] = tested on: Liver; assay: Biodistribution in LPS-treated Sprague-Dawley rat liver at 0.19 nmol, iv by gamma counting; format: ADME, organism-based; conditions: in vivo; method in brief: as §2
[7] = tested on: Rattus norvegicus; assay: Biodistribution in LPS-treated Sprague-Dawley rat small intestine at 0.19 nmol, iv by gamma counting; format: ADME, organism-based; conditions: in vivo; method in brief: as §2
[8] = tested on: Muscle tissue; assay: Biodistribution in LPS-treated Sprague-Dawley rat muscle at 0.19 nmol, iv by gamma counting; format: ADME, organism-based; conditions: in vivo; method in brief: as §2
[9] = tested on: Blood; assay: Biodistribution in Sprague-Dawley rat blood at 0.19 nmol, iv by gamma counting; format: ADME, organism-based; conditions: in vivo; method in brief: as §2
[10] = tested on: Spleen; assay: Biodistribution in Sprague-Dawley rat spleen at 0.19 nmol, iv by gamma counting; format: ADME, organism-based; conditions: in vivo; method in brief: as §2
[11] = tested on: Adrenal; assay: Biodistribution in Sprague-Dawley rat adrenal at 0.19 nmol, iv by gamma counting; format: ADME, organism-based, Adrenal tissue; conditions: in vivo; method in brief: as §2
[12] = tested on: Rattus norvegicus; assay: Biodistribution in Sprague-Dawley rat small intestine at 0.19 nmol, iv by gamma counting; format: ADME, organism-based; conditions: in vivo; method in brief: as §2
[13] = tested on: Lung; assay: Drug uptake in Sprague-Dawley rat lung at 0.15 nmol, iv after 30 mins by PET scanning; format: ADME, organism-based; conditions: in vivo, 0.5 h; method in brief: as §1
[14] = tested on: Intestine; assay: Drug uptake in Sprague-Dawley rat small intestine at 0.15 nmol, iv up to 30 mins by PET scanning; format: ADME, organism-based; conditions: in vivo, 0.5 h; method in brief: as §1
[15] = tested on: Liver; assay: Drug uptake in Sprague-Dawley rat liver at 0.15 nmol, iv after 2 mins by PET scanning; format: ADME, organism-based; conditions: in vivo; method in brief: as §1
[16] = tested on: Blood; assay: Drug uptake in Sprague-Dawley rat cardiac blood pool at 0.15 nmol, iv after 2 mins by PET scanning; format: ADME, organism-based; conditions: in vivo
Method in brief: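 Isoflurane-anesthetized male Sprague-Dawley rats lay prone and received an iv bolus of [11C]radioligand in 200 μL. 3D list-mode emission scans ran 30 min from injection. Regions of interest were drawn on the organs and cardiac blood pool. Uptake was decay-corrected to injection time and expressed as SUV (normalized to injected radioactivity and body weight). Values are mean of n = 4.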

[17] = tested on: Kidney; assay: Drug uptake in Sprague-Dawley rat kidney at 0.15 nmol, iv after 27.5 mins by PET scanning; format: ADME, organism-based; conditions: in vivo; method in brief: as §1

With `CCN(Cc1ccncc1)C(=O)Cn1c(=O)n([11CH3])c2cnc(-c3ccccc3)nc21` the Drug uptake [1] was “Not Active”, the remaining at 0.5 h [2] was 93.8% and the remaining at 0.5 h [3] was 43.6%. For the same compound, the Drug uptake [4] was 3.54 % ID/g, the Drug uptake [5] was 2.17 % ID/g and the Drug uptake [6] was 1.03 % ID/g. It also gave a Drug uptake [7] of 2.68 % ID/g, a Drug uptake [8] of 0.1 % ID/g and a Drug uptake [9] of 0.06 % ID/g. The Drug uptake [10] was 1.88 % ID/g, the Drug uptake [11] was 7.49 % ID/g and the Drug uptake [12] was 1.57 % ID/g. For the same compound, the Drug uptake [13] was “Active”, the Drug uptake [14] was “Active” and the SUV [15] was 1.6. The SUV [16] was 3 and the SUV [17] was 1.
